{"source": "ChEMBL document CHEMBL3297648", "about": "“Diterpenoids from the Chinese liverwort Heteroscyphus tener and their antiproliferative effects” (J Nat Prod, 2014)", "key": {"PC-3": {"tested_on": "PC-3", "assay": "Increase in p21CIP1 protein expression in human PC3 cells after 2 to 48 hrs by western blot analysis", "type": "functional, cell-based", "in_short": "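Western blot of cyclin D1, cyclin E, Cdk4 and p21 in PC3 and DU145 lysates. Lysis in RIPA buffer plus protease inhibitors, BCA quantification, 12% SDS-PAGE, nitrocellulose transfer, milk block, primaries overnight at 4 °C, secondary 1:2000 for 45 min, ECL read-out. GAPDH served as loading control.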"}, "DU-145 [1]": {"tested_on": "DU-145", "assay": "Induction of apoptosis in human DU145 cells assessed as early apoptotic cells at 20 uM after 12 hrs by Annexin V-FITC/propidium iodide staining based flow cytometry (reference value: 1.60%)", "type": "functional", "in_short": "(§1)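 Cells seeded in 6-well plates for 24 h, then given 20 μM for the stated times. Cells were trypsinized, PBS-washed, stained with annexin V-FITC/PI, and analysed immediately by flow cytometry. Means ± SD of three independent experiments; Student's t test against untreated control.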"}, "DU-145 [2]": {"tested_on": "DU-145", "assay": "Induction of apoptosis in human DU145 cells assessed as early apoptotic cells at 20 uM after 24 hrs by Annexin V-FITC/propidium iodide staining based flow cytometry (reference value: 1.60%)", "type": "functional", "in_short": "as §1"}, "DU-145 [3]": {"tested_on": "DU-145", "assay": "Induction of DNA damage in human DU145 cells assessed as gamma-H2AX phosphorylation at ser139 at 20 uM by western blot analysis", "type": "functional, cell-based", "settings": "TDE = time-dependent effect", "in_short": "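Cells treated at 20 μM for various times, lysed in RIPA buffer with protease/phosphatase inhibitors, protein quantified by BCA. Equal protein run on 12% SDS-PAGE, transferred to nitrocellulose, blocked 1 h in 5% milk/TBST, primary antibodies overnight at 4 °C, secondary 1:2000 for 45 min, ECL detection on film. GAPDH used as loading control.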"}}, "note": "The source made the active and inactive calls. The rule behind the calls is not given here.", "data": [{"compound": "C=C[C@@](C)(O)CC[C@@H]1C(C)=CC[C@@H]2C(C)(C)CCC[C@@]12C", "values": [{"measurement": "Activity", "setting": "PC-3", "result": "Active"}, {"measurement": "Activity", "setting": "DU-145 [1]", "result": 6.55, "unit": "%"}, {"measurement": "Activity", "setting": "DU-145 [2]", "result": 7.16, "unit": "%"}, {"measurement": "Activity", "setting": "DU-145 [3]", "result": "tde"}]}]}
